# Screening data from PubChem BioAssay.
# A selection: hits, their analogues and other compounds. The true share with any hit is near 6.3%.
# PostGolgi ctrl – growth of the yeast control strain, post-Golgi counter-screen; 98,000 tested, 5% active; efflux-deficient yeast background strain, growth absorbance A615, 16 h; inhibition, % at 10 µM
# Ecoli tolC – growth inhibitors of E. coli BW25113 tolC mutant. OD615. growth inhibition, % at 10 µM (by protocol). 65,000 tested, 2.2% active. AID 573;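 active = growth inhibition at or above a cutoff equal to the mean over every tested compound plus 3 SD, cut at about 60% in these data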;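 note: growth measured after 20 h incubation at 37 °C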
#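 test system = E. coli BW25113 ΔtolC::kan bacteria | medium = LB with kanamycin 50 µg/mL | signal = OD at 615 nm | schedule = 37 °C, 20 h exposure | evaluation = % inhibition of E. coli growth | compound dosing = one dose of 10 µM final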
# Ecoli WT expand – E. coli BW25113 growth inhibition, expanded screen; OD600 absorbance; growth inhibition, % at 100 µM; 98,000 tested, 0.15% active;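 active = growth inhibition above about 50% at one test dose, limit read from the data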;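 note: growth measured after 20 h incubation at 37 °C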
# PostGolgi yeast – growth inhibition of a yeast mutant, post-Golgi transport screen. post-Golgi transport phenotypic cell assay. inhibition, % at 10 µM. 98,000 tested, 0.9% active. AID 739;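 note: yeast cells grown in 1536-well plates; yeast grown about 18 h at 30C before absorbance read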
# Active calls of the source: *; / = not tested or not shown. Cut-off read from the data, not from the text of the source, unless noted: active = inhibition above about 30%; inactive = the rest.
SMILES,PostGolgi ctrl,Ecoli tolC,Ecoli WT expand,PostGolgi yeast
COc1cccc(C(C(=O)NCc2ccco2)N(C(=O)Cn2nnc3ccccc32)C2CC2)c1OC (stereo unspecified),11,-2,-2,-3
Cc1ccc(CNC(=O)Cn2c(=O)oc3ccccc32)o1,40*,1,2,1
Cc1ccc(N2CCN(C(=O)c3ccccc3Br)CC2)c(C)c1,37*,40,-2,1
c1ccc2[nH]c(CSc3ncnc4c3oc3ccccc34)nc2c1,11,54,-7,0
COc1ccc(C2C(C(=O)Nc3ccc4c(c3)OCCO4)c3ccccc3C(=O)N2C)cc1 (stereo unspecified),31*,/,1,3
CCOC(=O)Cn1nc(C)n(-c2ccc(C(C)C)cc2)c1=O,-5,/,2,1
Cc1nc2ncnn2c(N2CCN(C(c3ccccc3)c3ccccc3)CC2)c1C,28,62*,6,16
CC(C)C[C@H](NC(=O)Nc1ccccc1F)C(=O)O,1,/,-9,-4
C=CCSC1=C(C#N)C(c2ccc(C(C)C)cc2)CC(=O)N1 (stereo unspecified),38*,37,9,-2
CCOC(=O)C1CCN(c2nc(C)nc3c2oc2ccccc23)CC1,36*,38,-5,20
Cc1nc(NC(=O)c2ccccc2)sc1-c1csc(NCc2ccccc2)n1,15,/,-31,67*
COc1cccc(NC2c3ccccc3C(=O)N2Cc2ccco2)c1 (stereo unspecified),9,4,1,-4
CCOc1ccc(C2C=C(c3ccc(C)cc3)Nc3ncnn32)cc1 (stereo unspecified),38*,30,-1,6
CC(=O)c1c(C)[nH]c(C(=O)OCC(=O)Nc2cc(C(F)(F)F)ccc2N2CCOCC2)c1C,1,36,3,5
COc1cccc(-c2csc(N3CCN(S(=O)(=O)c4ccc(F)cc4)CC3)n2)c1,37*,-7,-20,-1
CC1(C)NC(=O)N(CC(=O)Nc2nc(-c3ccc(F)cc3)cs2)C1=O,1,/,-2,-1
CC(=O)OC(C(=O)NC1CCCCC1)c1ccc(C#N)cc1 (stereo unspecified),1,-13,12,12
CC1=NNC(=O)C1C(c1ccccc1)C(C#N)C#N (stereo unspecified),3,/,2,0
COc1ccc(OC)c(-c2cc(C(=O)N3CCc4ccccc4C3)no2)c1,41*,69*,-19,-1
CC1CCN(S(=O)(=O)c2ccc(Cl)cc2Br)CC1,9,98*,8,6
Cc1nc2ncnn2c(N2CCN(c3cccc(C(F)(F)F)c3)CC2)c1C,19,42,7,2
O=C(NCCOc1ccccc1)C1CCCN1C(=O)c1cccs1 (stereo unspecified),34*,-3,4,2
Cc1ccc(S(=O)(=O)N2Cc3ccccc3CC2C(=O)Nn2cnnc2)cc1 (stereo unspecified),3,3,-6,3
Cc1nn(-c2ccccc2)c2sc(-c3n[nH]c(=S)o3)cc12,26,78*,-9,-1
CCCCn1c2nc3ccccc3nc2c2c(=N)oc(C)nc21,/,18,/,/
SMILES,PostGolgi ctrl,Ecoli tolC,Ecoli WT expand,PostGolgi yeast
CC(=O)c1ccc(NC(=S)N2C(C)CCCC2C)cc1 (stereo unspecified),-5,/,17,0
CC(C)(C)OC(=O)CN1C(=O)C(Sc2n[nH]c(-c3ccccc3)n2)CCc2ccccc21 (stereo unspecified),22,/,-10,-8
O=C(Nc1ccc(F)cc1F)c1cc2n(n1)C(C(F)(F)F)C1CCCCC1N2 (stereo unspecified),30*,-6,-7,1
CCCSc1nc(C)c(-c2csc(C(C#N)=C3CCCC3)n2)cc1C#N,-6,-8,-4,5
CCn1c(COc2ccc3c(c2)OCO3)nnc1SCC(=O)c1ccc(Cl)cc1,18,/,-18,-10
CN(C)S(=O)(=O)c1ccc(NC(=O)CN2CCN(C(c3ccccc3)c3ccccc3)CC2)cc1,3,/,-2,14
Fc1ccc(Sc2cc(Cl)c(-c3ccccc3)nn2)cc1,39*,/,-8,-3
Cc1onc(-c2c(F)cccc2Cl)c1C(=O)OCn1nnc2ccccc2c1=O,/,18,/,/
CCCCn1nc2cc(C(=O)NCc3ccc(OC(F)(F)F)cc3)ccc2c1OC,4,/,2,0
COc1ccc(OC)c(NS(=O)(=O)c2ccc(NC(C)=O)cc2)c1,4,/,7,-4
O=S(=O)(Nc1cc(Cl)ccc1N1CCCCC1)c1cccs1,25,62*,-6,-7
O=C(Nc1ccc2c(c1)OCO2)C1CCCCN1S(=O)(=O)c1ccccc1 (stereo unspecified),6,/,-3,-2
CCOC(=O)c1[nH]c2ccc(F)cc2c1NC(=O)c1cc(OC)c(OC)c(OC)c1,30*,3,3,-10
N#C/C(=C\C1CC2C=CC1C2)c1nc2ccccc2[nH]1 (stereo unspecified),4,/,-6,-1
COC(=O)c1[nH]c2cc(C)ccc2c1NC(=O)CN1CCc2cc(OC)c(OC)cc2C1,17,17,-6,10
NC(=O)c1cc(Br)cc2c3c([nH]c12)CCCC3,78*,56,-4,5
CC1CCCCN1c1nnc(NC(=O)c2cc(-c3ccc(Br)cc3)on2)s1 (stereo unspecified),46*,/,-15,3
Cc1[nH]nc(N=CC2=C(O)CC(C)(C)CC2=O)c1-c1ccc(Cl)cc1,23,15,12,79*
CC1CCc2cc(F)ccc2N1C(=O)c1cc2nc(-c3ccco3)cc(C(F)(F)F)n2n1 (stereo unspecified),20,63*,-3,2
CCCCc1ccc(C2C(C#N)=C(N)SC(N)=C2C#N)s1,4,93*,15,4
O=C(O)c1cccc(-n2cccc2/C=N/O)c1,0,-32,-1,7
COc1ccc(C)cc1N(C(=O)CNC(=O)c1ccco1)C(C(=O)NC1CCCC1)c1cccnc1 (stereo unspecified),-6,-26,5,15
CCOC(=O)C1CCN(C(=O)Cc2cccs2)CC1,36*,-9,4,-4
Cc1cccc2cc(-c3nc4c(C)cccn4c3NCc3ccco3)c(=O)[nH]c12,56*,/,-1,44*
CCOC(=O)c1cnn(-c2cc(C)c3cc(C)cc(C)c3n2)c1N,/,-13,/,/
SMILES,PostGolgi ctrl,Ecoli tolC,Ecoli WT expand,PostGolgi yeast
Cc1ccc(-n2c(C)cc(C3N=C(N)Nc4nc5ccccc5n43)c2C)c(C)c1 (stereo unspecified),46*,100*,-21,1
Cn1c(C(=O)N2CCN(c3ccccc3F)CC2)cc2c(=O)n(C)c3ccccc3c21,/,-6,/,/
COc1ccc(OC)c2c(C)cc(N3CCCN(C)CC3)nc12,6,-5,2,-1
Cc1cc(C)nc(N2CCC(C(=O)N3CCN(c4cc(Cl)ccc4C)CC3)CC2)n1,43*,50,-20,-3
Clc1ccc(Cl)c(-c2nn3c(COc4ccccc4)nnc3s2)c1,-2,96*,-1,-2
Cc1nc(NS(=O)(=O)c2ccc(Br)cc2)c2c3c(sc2n1)CCC3,33*,/,-2,-4
COc1ccc(N2CCN(C(=O)c3ccc(OCC4CCCO4)cc3)CC2)cc1 (stereo unspecified),-6,-2,-1,-4
COc1cccc(Cn2c(Oc3cccc(C)c3)nc3c2c(=O)n(C)c(=O)n3C)c1,30,84*,-25,9
O=C(NCc1cccnc1)C1c2ccccc2C(=O)N1C1CCCCCCC1 (stereo unspecified),34*,4,-4,5
